Assays:
[1] = target: T1, NADPH oxidase 2 (Homo sapiens, UniProt P04839); assay: Inhibition of full length human NOX2 transfected in COS 22 cells assessed as inhibition of Phorbol 12-myristate 13-acetate-stimulated ROS generation by chemiluminescence assay; type: cell-based
T1 sequence (P04839 whole entry): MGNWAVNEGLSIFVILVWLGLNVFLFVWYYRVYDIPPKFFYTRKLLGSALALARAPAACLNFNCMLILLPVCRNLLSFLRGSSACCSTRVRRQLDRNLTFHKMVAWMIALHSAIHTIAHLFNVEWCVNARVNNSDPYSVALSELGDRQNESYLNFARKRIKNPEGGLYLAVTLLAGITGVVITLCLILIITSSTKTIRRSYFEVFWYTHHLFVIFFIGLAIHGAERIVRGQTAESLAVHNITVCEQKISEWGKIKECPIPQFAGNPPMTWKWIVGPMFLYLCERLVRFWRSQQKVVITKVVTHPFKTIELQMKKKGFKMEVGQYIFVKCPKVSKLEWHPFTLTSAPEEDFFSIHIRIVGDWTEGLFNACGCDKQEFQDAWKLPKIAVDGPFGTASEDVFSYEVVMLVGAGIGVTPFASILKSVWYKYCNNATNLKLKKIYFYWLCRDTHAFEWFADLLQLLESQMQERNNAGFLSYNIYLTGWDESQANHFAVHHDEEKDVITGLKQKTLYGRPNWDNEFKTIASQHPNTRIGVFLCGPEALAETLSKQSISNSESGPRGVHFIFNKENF
Summary of the method: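 COS-Nox2 (COS-7 stably expressing human p22phox, Nox2, p47phox, p67phox) plated in OPTIMEM at 2.5 x 10³ cells/well; 10 min at 37 °C in PBS with L-012, then stimulated with 5 µM PMA; luminescence followed over time; superoxide specificity checked with SOD 150 U/mL. IC50 by three-parameter non-linear fit, Hill slope 1, top/bottom fixed 100/0.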

[2] = target: T1, NADPH oxidase 2; assay: Inhibition of full length human NOX2 transfected in COS 22 cells assessed as inhibition of Phorbol 12-myristate 13-acetate-stimulated ROS generation by measuring H2O2 production by fluorescence assay in presence of superoxide dismutase; type: cell-based
Summary of the method: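 Intact COS-Nox2 cells in Hepes pH 7.4 buffer with 0.1 mM Amplex Red, 0.32 U/ml HRP and 150 U/mL SOD, drug 15 min at 37 °C; started with 5 µM PMA; fluorescence monitored 1 h at 37 °C; rate as RFU/min minus unstimulated cells; % of vehicle control.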

[3] = target: T2, NADPH oxidase 5 (Homo sapiens, UniProt Q96PH1); assay: Inhibition of full length human NOX5 transfected in HEK cells assessed as inhibition of ionomycin-stimulated ROS generation by chemiluminescence assay; type: cell-based, HEK293
T2 sequence (Q96PH1 whole entry): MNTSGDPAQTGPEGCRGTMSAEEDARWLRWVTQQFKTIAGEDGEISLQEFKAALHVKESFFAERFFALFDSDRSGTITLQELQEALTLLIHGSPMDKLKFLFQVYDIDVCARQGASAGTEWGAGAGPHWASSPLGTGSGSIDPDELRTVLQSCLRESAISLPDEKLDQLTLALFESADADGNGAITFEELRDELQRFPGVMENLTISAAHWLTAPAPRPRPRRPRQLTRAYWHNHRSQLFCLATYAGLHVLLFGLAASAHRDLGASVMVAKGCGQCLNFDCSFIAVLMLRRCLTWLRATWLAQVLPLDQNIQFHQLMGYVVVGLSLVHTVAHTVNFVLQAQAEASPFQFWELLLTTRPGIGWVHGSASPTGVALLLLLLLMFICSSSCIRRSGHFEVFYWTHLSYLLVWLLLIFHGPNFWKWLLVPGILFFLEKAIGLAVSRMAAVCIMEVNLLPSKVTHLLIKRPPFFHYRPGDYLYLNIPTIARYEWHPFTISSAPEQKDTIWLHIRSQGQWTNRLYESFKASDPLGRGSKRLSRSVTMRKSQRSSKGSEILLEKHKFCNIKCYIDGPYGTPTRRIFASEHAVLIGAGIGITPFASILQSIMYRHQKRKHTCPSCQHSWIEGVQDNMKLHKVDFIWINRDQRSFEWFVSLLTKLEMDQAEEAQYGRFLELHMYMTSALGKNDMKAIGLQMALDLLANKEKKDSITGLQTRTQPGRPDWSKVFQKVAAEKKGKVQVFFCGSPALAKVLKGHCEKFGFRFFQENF
Summary of the method: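 HEK-Nox5 cells at 5 × 10⁴ cells/well in OPTIMEM, 10 min at 37 °C in PBS with L-012, then stimulated with 1 µM PMA/0.1 µM ionomycin; luminescence over time; SOD 150 U/mL used to confirm superoxide specificity. IC50 by three-parameter fit, Hill slope 1, top/bottom fixed 100/0.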

[4] = target: Xanthine dehydrogenase/oxidase (Bos taurus, UniProt P80457); assay: Inhibition of bovine milk xanthine oxidase assessed as hypoxanthine-stimulated ROS generation by measuring H2O2 production at 25 to 50 uM by fluorescence assay; settings: cattle
[5] = target: T3, NADPH oxidase 1 (Homo sapiens, UniProt Q9Y5S8); assay: Inhibition of full length human NOX1 transfected in COS 22 cells assessed as inhibition of constitutive ROS generation by chemiluminescence assay
T3 sequence (Q9Y5S8 whole entry): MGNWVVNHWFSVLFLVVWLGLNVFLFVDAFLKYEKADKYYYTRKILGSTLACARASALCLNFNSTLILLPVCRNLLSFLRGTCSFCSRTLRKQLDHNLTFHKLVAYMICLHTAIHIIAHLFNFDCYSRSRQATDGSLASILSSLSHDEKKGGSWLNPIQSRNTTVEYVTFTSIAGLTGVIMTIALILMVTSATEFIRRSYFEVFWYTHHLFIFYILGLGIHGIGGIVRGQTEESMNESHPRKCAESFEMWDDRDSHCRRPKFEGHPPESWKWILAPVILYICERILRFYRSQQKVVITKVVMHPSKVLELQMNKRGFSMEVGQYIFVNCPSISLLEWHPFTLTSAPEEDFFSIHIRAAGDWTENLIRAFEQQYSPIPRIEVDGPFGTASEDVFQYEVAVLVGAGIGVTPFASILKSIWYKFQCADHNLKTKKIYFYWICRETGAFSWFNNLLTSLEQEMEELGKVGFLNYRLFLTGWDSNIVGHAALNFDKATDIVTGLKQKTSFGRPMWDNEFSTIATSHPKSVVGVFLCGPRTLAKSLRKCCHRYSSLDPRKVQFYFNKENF

[6] = target: T4, NADPH oxidase 4 (Homo sapiens, UniProt Q9NPH5); assay: Inhibition of full length human NOX4 transfected in COS 22 cells assessed as inhibition of ROS generation by measuring H2O2 production by fluorescence assay
T4 sequence (Q9NPH5 whole entry): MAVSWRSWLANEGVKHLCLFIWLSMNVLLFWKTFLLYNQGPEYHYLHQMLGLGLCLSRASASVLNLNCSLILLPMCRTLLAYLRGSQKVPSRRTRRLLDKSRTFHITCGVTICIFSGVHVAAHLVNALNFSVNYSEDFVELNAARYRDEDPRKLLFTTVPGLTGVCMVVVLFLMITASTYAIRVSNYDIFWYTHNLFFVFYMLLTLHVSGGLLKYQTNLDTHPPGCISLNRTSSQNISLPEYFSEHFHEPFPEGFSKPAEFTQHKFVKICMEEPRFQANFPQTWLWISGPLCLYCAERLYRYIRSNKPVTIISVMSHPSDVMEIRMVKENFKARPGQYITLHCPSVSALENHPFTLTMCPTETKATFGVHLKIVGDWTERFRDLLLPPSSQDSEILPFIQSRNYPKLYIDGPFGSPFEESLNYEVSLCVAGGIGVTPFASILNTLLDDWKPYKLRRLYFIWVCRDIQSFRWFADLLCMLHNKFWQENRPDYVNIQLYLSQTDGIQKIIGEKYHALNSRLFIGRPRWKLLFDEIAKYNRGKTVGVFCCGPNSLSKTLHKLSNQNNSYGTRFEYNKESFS

[7] = Cytotoxicity against african green monkey COS7 cells expressing human p22phox assessed as cell viability at 25 to 50 uM after 15 mins by luminogenic assay; type: cell-based; settings: chlorocebus aethiops, cos-7, 0.25 h
Summary of the method: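 COS-22 cells plated at 2.5 x 10³ cells/well in OPTIMEM, exposed 15 min to compounds at various concentrations; dead-cell protease release read with luminogenic AAF peptide substrate, signal before and after digitonin used to derive % dead; reported as % live cells (100 − % dead) per well.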

Sequence of Xanthine dehydrogenase/oxidase (P80457 whole entry): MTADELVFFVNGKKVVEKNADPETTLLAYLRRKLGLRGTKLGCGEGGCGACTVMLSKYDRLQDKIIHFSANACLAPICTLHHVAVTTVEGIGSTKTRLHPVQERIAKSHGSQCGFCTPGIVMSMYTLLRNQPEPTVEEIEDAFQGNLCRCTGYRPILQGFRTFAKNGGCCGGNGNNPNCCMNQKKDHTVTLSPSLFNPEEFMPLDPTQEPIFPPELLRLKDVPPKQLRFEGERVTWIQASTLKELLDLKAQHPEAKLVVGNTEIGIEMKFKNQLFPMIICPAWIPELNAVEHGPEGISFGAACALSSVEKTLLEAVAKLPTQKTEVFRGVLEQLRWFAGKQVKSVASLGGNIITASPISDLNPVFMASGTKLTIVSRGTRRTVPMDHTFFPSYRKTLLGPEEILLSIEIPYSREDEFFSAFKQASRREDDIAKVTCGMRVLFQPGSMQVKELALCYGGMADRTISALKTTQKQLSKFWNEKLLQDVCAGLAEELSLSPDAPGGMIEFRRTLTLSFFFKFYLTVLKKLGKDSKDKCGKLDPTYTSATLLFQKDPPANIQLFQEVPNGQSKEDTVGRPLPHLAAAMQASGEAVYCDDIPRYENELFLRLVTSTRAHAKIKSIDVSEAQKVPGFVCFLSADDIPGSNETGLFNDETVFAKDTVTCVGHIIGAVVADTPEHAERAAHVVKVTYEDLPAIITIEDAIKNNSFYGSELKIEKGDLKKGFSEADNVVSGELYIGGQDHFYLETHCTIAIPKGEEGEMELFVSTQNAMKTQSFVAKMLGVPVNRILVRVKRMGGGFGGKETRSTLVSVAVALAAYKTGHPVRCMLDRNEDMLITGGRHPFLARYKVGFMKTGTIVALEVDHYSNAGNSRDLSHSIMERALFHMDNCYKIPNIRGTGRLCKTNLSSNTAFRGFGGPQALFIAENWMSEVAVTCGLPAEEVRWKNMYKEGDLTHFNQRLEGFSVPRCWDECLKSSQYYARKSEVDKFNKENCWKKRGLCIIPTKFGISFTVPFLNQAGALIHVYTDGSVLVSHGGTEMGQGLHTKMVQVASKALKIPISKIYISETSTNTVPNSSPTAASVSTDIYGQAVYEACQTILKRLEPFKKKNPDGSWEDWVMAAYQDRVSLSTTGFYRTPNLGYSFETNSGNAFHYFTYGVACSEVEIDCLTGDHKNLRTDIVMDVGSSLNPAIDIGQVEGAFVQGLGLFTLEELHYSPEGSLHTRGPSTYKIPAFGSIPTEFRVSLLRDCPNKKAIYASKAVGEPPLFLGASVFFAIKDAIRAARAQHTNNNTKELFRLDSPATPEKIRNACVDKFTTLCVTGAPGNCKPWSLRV

| SMILES | IC50 ([1]; read-out: IC50) [µM] | IC50 ([2]; read-out: IC50) [µM] | IC50 [3] [µM] | inhibition (INH) [4] | IC50 ([5]; read-out: IC50) [µM] | IC50 ([6]; cos 22) | IC50 ([6]; read-out: IC50) [µM] | IC50 ([5]; cos 22) | Activity [7] | IC50 ([1]; cos 22) | IC50 ([2]; cos 22) |
| --- | --- | --- | --- | --- | --- | --- | --- | --- | --- | --- | --- |
| C=C(C)C[C@@H]1N[C@H]2CC(C)(C)[C@@H]1c1ccccc12 (racemic) | > 100 | > 100 | > 100 | Not Active | > 100 | Not Active |  |  |  |  |  |
| C=C(C)C[C@H]1[C@H]2c3ccccc3[C@H](CC2(C)C)N1Cc1cccc(F)c1 (racemic) | 68 | 30 | 50 | Not Active | > 100 |  | > 100 |  |  |  |  |
| C=C(C)C[C@H]1[C@H]2c3c(Br)cccc3[C@H](CC2(C)C)N1Cc1ccnc2ccccc12 (racemic) | > 100 | > 100 | > 100 | Not Active | > 100 | Not Active |  |  |  |  |  |
| C=C(C)C[C@H]1[C@H]2c3c(Br)cccc3[C@H](CC2(C)C)N1Cc1c[nH]c2ccccc12 (racemic) | > 100 | > 100 | > 100 | Not Active | > 100 | Not Active |  |  |  |  |  |
| C=C(C)C[C@H]1[C@H]2c3c(Br)cccc3[C@H](CC2(C)C)N1Cc1ccc2c(c1)OCO2 (racemic) | 88 | 40 | > 100 | Not Active | > 100 |  | > 100 |  |  |  |  |
| C=C(C)C[C@H]1[C@H]2c3c(Br)cccc3[C@H](CC2(C)C)N1Cc1cccc(F)c1 (racemic) | 68 | 51 | 79 | Not Active | > 100 |  | > 100 |  |  |  |  |
| C=C(C)C[C@@H]1N[C@H]2CC(C)(C)[C@@H]1c1c(-c3cccnc3)cccc12 (racemic) |  |  |  | Not Active |  |  |  |  |  | Not Active | Not Active |
| C=C(C)C[C@H]1[C@H]2c3c(-c4ccc(Cl)c(Cl)c4)cccc3[C@H](CC2(C)C)N1Cc1ccc2c(c1)OCO2 (racemic) | > 100 | > 100 | > 100 | Not Active | > 100 | Not Active |  |  |  |  |  |
| C=C(C)C[C@H]1[C@H]2c3c(-c4ccc(Cl)c(Cl)c4)cccc3[C@H](CC2(C)C)N1CCCCC (racemic) | > 100 | 79 | > 100 | Not Active | > 100 |  | > 100 |  |  |  |  |
| C=C(C)C[C@H]1[C@H]2c3c(Br)cccc3[C@H](CC2(C)C)N1S(C)(=O)=O (racemic) | > 100 | 27 | > 100 | Not Active |  |  | > 100 | Not Active |  |  |  |
| C=C(C)C[C@H]1[C@H]2c3c(Br)cccc3[C@H](CC2(C)C)N1S(=O)(=O)c1ccc(F)cc1 (racemic) | > 100 | > 100 | > 100 | Not Active | > 100 | Not Active |  |  |  |  |  |
| [Cl-].c1ccc2c(c1)[I+]c1ccccc1-2 [DIPHENYLENEIODONIUM CHLORIDE] |  |  |  | Not Active |  |  |  |  |  |  |  |

More lines, main results first:

| IC50 ([1]; read-out: IC50) [µM] | IC50 ([2]; read-out: IC50) [µM] | IC50 [3] [µM] | inhibition (INH) [4] | IC50 ([5]; read-out: IC50) [µM] | IC50 ([6]; cos 22) | IC50 ([6]; read-out: IC50) [µM] | IC50 ([5]; cos 22) | SMILES | Activity [7] | IC50 ([1]; cos 22) | IC50 ([2]; cos 22) |
| --- | --- | --- | --- | --- | --- | --- | --- | --- | --- | --- | --- |
| 31 | 78 | 18 | Not Active | 32 |  | > 100 |  | CC(C)C[C@@H]1N[C@H]2CC(C)(C)[C@@H]1c1c(Br)cccc12 (racemic) | Non-toxic |  |  |
| 48 | 12 | 31 | Not Active | > 100 |  | > 100 |  | C=C(C)C[C@H]1[C@H]2c3c(Br)cccc3[C@H](CC2(C)C)N1Cc1cc(C)on1 (racemic) |  |  |  |
| 20 | 20 | > 100 | Not Active | > 100 |  | > 100 |  | C=C(C)C[C@H]1[C@H]2c3c(Br)cccc3[C@H](CC2(C)C)N1CCCCC (racemic) |  |  |  |
| 38 | 32 | > 100 | Not Active | > 100 | Not Active |  |  | C=C(C)C[C@H]1[C@H]2c3c(Br)cccc3[C@H](CC2(C)C)N1Cc1cccs1 (racemic) |  |  |  |
| 9 | 64 | 14 | Not Active | > 100 |  | > 100 |  | C=C(C)C[C@@H]1N[C@H]2CC(C)(C)[C@@H]1c1c(-c3ccc(Cl)c(Cl)c3)cccc12 (racemic) |  |  |  |

Reference: ChEMBL document CHEMBL3390837, “Bridged tetrahydroisoquinolines as selective NADPH oxidase 2 (Nox2) inhibitors” (Medchemcomm, 2013)
